This is one part of a sample in which hits are shown more often than they occur.
Ab BasE inh – blocks the Acinetobacter baumannii siderophore enzyme BasE; purified BasE, fluorescence polarization binding displacement; 0.1% of 84,000 active; inhibition, % (concentration not given with the values); in the data active = inhibition above about 25%, passing the limit was not always enough
KSHV LANA nucl – inhibitors of KSHV LANA binding to nucleosomes | 0.3% of 51,000 active | z-score (no concentration beside the values) | FITC-LANA1-23 / chicken nucleosome fluorescence polarization; stronger effect = lower value;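 active = both repeat wells score below -2 in polarization z-score versus plate sample wells, excluding overly bright wells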
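Assay system: purified chicken nucleosomes with FITC-labelled LANA N-terminal peptide (1-23) / Probe or stimulus: 50 nM FITC-LANA1-23 probe / Compound dosing: pin-transferred compound, 100 nL / Times: compound with peptide–nucleosome mix 10–45 min at room temperature / Technique: fluorescence polarization, 480 nm excitation, 535 nm parallel and perpendicular emission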
Hits are given with their value; n = inactive; x = not tested or not shown.

SMILES | Ab BasE inh | KSHV LANA nucl
CN1CCc2c(C#N)c(Cl)nc(NCc3ccccc3)c2C1 | n | n
FC(F)(F)c1cccc(CN2CCNCC2)c1 | n | x
O=C(O)CCc1nc2ccccc2c(=O)n1-c1ccc(F)cc1 | n | x
CN1CCc2cc3c(c4c2C1Cc1ccccc1-4)OCO3 (stereo not drawn) | n | -3.2
CN1CCc2c(C#N)c(N)n(N)c(=S)c2C1 | n | -3.8
C#CC[N+]12CN3CN(CN(C3)C1)C2 | n | n
CN1CCN(c2ccc(N)cc2)CC1 | n | x
Cc1ccn2c(CN3CCNCC3)c(C)nc2c1 | n | x
CCN1CCN(c2ccc(N)cc2)CC1 | x | -2.9
CCCC12CN3CC(CCC)(CN(C1)C3C)C2=O (stereo not drawn) | n | n
Cc1ccc(C=C(C#N)C#N)o1 | n | n
CC[C@@]1(O)C[C@H](O[C@H]2C[C@H](N(C)C)[C@H](O)[C@H](C)O2)c2c(cc3c(c2O)C(=O)c2c(O)cccc2C3=O)[C@H]1C(=O)OC | n | n
N#CC(C#N)=Cc1ccc(-c2ccccc2)o1 | n | -4.7
O=S(=O)(c1ccc(O)cc1)c1ccc(O)cc1 | 66 | x
CC1(C)COP(=S)(C(Nc2ccc(Cl)cc2)c2ccc(O)cc2)OC1 (stereo not drawn) | n | x
COc1ccc2c(c1OC)C(=O)OC2C1c2cc3c(cc2CCN1C)OCO3 (stereo not drawn) | n | n
CC(C)c1ccc(O)cc1 | n | x
Cc1cc(COC(=O)c2cn(C)c3ccccc23)no1 | n | x
N#Cc1c(/N=C/c2ccc(O)cc2O)sc2c1C1CCN2CC1 | n | -3.9
CC[C@@]1(O)C[C@H](O[C@H]2C[C@H](N(C)C)[C@H](O)[C@H](C)O2)c2c(cc3c(c2O)C(=O)c2c(O)ccc(O)c2C3=O)[C@H]1C(=O)OC | n | -2.8
CNC(=O)Oc1c(Br)cc2sc(=O)oc2c1Br | n | n

Assay outcomes deposited in PubChem by ICCB-Longwood Screening Facility, Harvard Medical School.
